This is an account of results in ChEMBL document CHEMBL4270628, “Design, synthesis, and evaluation of cystargolide-based β-lactones as potent proteasome inhibitors” (Eur J Med Chem, 2018).

Test [1] deals with T1, Proteasome Macropain subunit MB1 (Homo sapiens, UniProt P28074).
T1 sequence (P28074 whole entry): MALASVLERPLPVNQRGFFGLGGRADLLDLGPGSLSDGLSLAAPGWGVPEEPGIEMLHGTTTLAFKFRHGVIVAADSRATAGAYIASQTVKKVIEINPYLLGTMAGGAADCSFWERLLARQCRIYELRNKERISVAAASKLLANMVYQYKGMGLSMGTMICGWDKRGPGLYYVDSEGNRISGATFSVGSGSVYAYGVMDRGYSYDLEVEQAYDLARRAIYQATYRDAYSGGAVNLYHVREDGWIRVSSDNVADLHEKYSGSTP
Briefly: Inhibition of 20S proteasome beta5 subunit in human Jurkat cell lysate using Suc-LLVY-AMC as substrate pretreated for 30 mins followed by substrate addition and measured after 60 mins by fluorescence assay. An outline of the steps:
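Lysate was preincubated with compound 30 min at 37 °C. 100 μM substrate solution was added: Suc-LLVY-AMC for β5, Suc-RLR-AMC for β2. IC50 by nonlinear regression, ±SD.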

The subject of test [2] is MDA-MB-231. Briefly: Cytotoxicity against human MDA-MB-231 cells after 48 hrs by MTT assay. It counts as functional, cell-based. Particulars: MDA-MB-231, 48 h. The method, boiled down: (§1)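 MTT viability after 48 h exposure to a concentration series; MDA-MB-231 seeded at 4*10⁴ cells/mL and adhered overnight, RPMI 8226 at 4*10⁵ cells/mL and dosed immediately. MTT (5 mg/mL in PBS) added, 2 h at 37 °C; formazan dissolved in DMSO (MDA-MB-231) or DMF/SDS pH<4 (RPMI 8226); OD 490 nm.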
In general terms: Tetrazolium assays rely on reduction of a dye to a coloured formazan, in cell work by metabolically active cells.

Test [3] has as its system MCF7. The test can be described thus: Cytotoxicity against human MCF7 cells after 48 hrs by MTT assay. Particulars: MCF7, 48 h. The class given is functional, cell-based. The method, boiled down: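 MCF7 cells plated at 4*10⁴ cells/mL and left overnight to adhere, then exposed to a concentration series for 48 h, with DMSO vehicle, untreated cells, and 100 μM phenylarsine oxide as controls. MTT (5 mg/mL stock in PBS) was added for 2 h at 37 °C. Formazan was dissolved in DMSO and OD read at 490 nm. The best three of quadruplicate wells were used; IC50 from nonlinear regression on normalized data, ±SD.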

For test [4], the system named is RPMI-8226. Briefly: Cytotoxicity against human RPMI8226 cells after 48 hrs by MTT assay. Conditions: RPMI-8226, 48 h. The class given is functional, cell-based. The method, boiled down: as §1
Test [5] deals with T2, Proteasome Macropain subunit MB1 (Homo sapiens) (UniProt P28074).
T2 sequence (whole entry): T1 sequence (P28074 whole entry)
Briefly: Inhibition of 20S proteasome beta5 subunit in human MCF7 cells using Suc-LLVY-AMC as substrate pretreated for 1 hr followed by compound washout and cell lysis prior to substrate addition measured after 1 hr by fluorescence assay. The class given is cell-based. An outline of the steps: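 Adherent MCF7 (500,000 cells/mL, overnight, ~100% confluent) dosed 1 h at 37 °C, 5% CO₂; washed twice with PBS, lysed in HEPES/Triton buffer on ice 1 h; 15 min at 37 °C, then 100 μM Suc-LLVY-AMC 1 h at 37 °C; ex 360/em 480 nm. IC50 from best three of four biological replicates per concentration.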

The target in test [6] is T3, Proteasome subunit beta type-2 (Saccharomyces cerevisiae (strain ATCC 204508 / S288c) (Baker's yeast), UniProt P25043).
T3 sequence (P25043 whole entry): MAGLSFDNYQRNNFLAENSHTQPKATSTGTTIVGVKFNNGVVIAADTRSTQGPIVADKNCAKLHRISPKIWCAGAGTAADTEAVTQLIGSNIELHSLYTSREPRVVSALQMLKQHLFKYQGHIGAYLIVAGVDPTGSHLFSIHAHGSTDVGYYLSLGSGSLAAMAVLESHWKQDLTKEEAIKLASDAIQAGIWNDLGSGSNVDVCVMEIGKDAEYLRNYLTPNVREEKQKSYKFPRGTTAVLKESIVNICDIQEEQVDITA
Briefly: Inhibition of yeast 20S proteasome beta2 subunit using SUC-RLR-AMC as substrate pretreated for 30 mins followed by substrate addition and measured after 60 mins by fluorescence assay. An outline of the steps:
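Fluorogenic substrate was then added (100 μM Suc-RLR-AMC solution for β2) and incubated 60 min at 37 °C; cleavage read at ex 360/em 480 nm. IC50 from nonlinear regression on normalized data, ±SD.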

For test [7], the target named is T4, Proteasome subunit beta type-1 (Saccharomyces cerevisiae (strain ATCC 204508 / S288c) (Baker's yeast), UniProt P38624).
T4 sequence (P38624 whole entry): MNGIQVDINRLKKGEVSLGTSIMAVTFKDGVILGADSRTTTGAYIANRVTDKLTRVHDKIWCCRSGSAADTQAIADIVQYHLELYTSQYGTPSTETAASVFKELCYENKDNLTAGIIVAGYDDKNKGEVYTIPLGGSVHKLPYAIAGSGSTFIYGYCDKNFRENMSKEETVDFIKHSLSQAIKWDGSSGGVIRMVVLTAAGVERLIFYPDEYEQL
Briefly: Inhibition of yeast 20S proteasome beta1 subunit using fluorescent substrate pretreated for 30 mins followed by substrate addition and measured after 60 mins by fluorescence assay.

pIC50: −log10 of the molar value. Active and inactive are the calls of the source. No cut-off for these calls is given here. Some results are limits rather than exact numbers.

Consider `CC[C@H](C)[C@@H]1C(=O)O[C@H]1C(=O)N[C@H](C(=O)N[C@H](C(=O)OCc1ccccc1)C(C)(C)C)C(C)(C)C`, for which the pIC50 in test [1] was 7.44; in test [2], 6.17; in test [3], 5.72; in test [4], 5.91.

Consider `CC[C@H](C)[C@@H]1C(=O)O[C@H]1C(=O)N[C@H](C(=O)N[C@H](C(=O)OC)C(C)C)C(C)C`, for which the pIC50 in test [1] was 7.80; in test [2], 6.51; in test [3] it was 6.37; in test [4], 6.57.

Take `CC(C)[C@H](NC(=O)[C@@H]1OC(=O)[C@H]1C1CCC1)C(=O)N[C@H](C(=O)OCc1ccccc1)C(C)C`: the pIC50 is 7.88 in test [1], below 4.30 in test [2], below 4.30 in test [3] and 4.43 in test [4]. Also, in test [5], the inhibition result was “inactive”.

On to `CC(C)C[C@@H]1C(=O)O[C@H]1C(=O)N[C@H](C(=O)N[C@H](C(=O)OCc1ccccc1)C(C)C)C(C)C`, for which the pIC50 in test [1] is 7.71; in test [2] it was 4.52; in test [3], 4.26; in test [4], 4.47. For the same compound, the inhibition result in test [5] was “inactive”.

As to `CC[C@H](C)[C@@H]1C(=O)O[C@H]1C(=O)N[C@@H](CC(C)C)C(=O)N[C@H](C(=O)OCc1ccccc1)C(C)C`, the pIC50 in test [1] is 8.30; in test [2], 5.84; in test [3], 5.61; in test [4], 5.65. Moreover, the inhibition entry in test [5] was “Active”.

`CC[C@H](C)[C@@H]1C(=O)O[C@H]1C(=O)N[C@H](C(=O)N[C@H](C(=O)OCc1ccc(Cl)cc1)C(C)C)C(C)C`: the pIC50 in test [1] is 8.09; in test [2], 6.51; in test [3], 6.04; in test [4], 7.07.

`CC(C)[C@H](NC(=O)[C@@H]1OC(=O)[C@H]1C1CC1)C(=O)N[C@H](C(=O)OCc1ccccc1)C(C)C`: the pIC50 in test [1] was 8.12; in test [2], below 4.00; in test [3], below 4.00; in test [4], 4.13. The inhibition result in test [5] is “inactive”.

`CC[C@H](C)[C@@H]1C(=O)O[C@H]1C(=O)N[C@H](C(=O)N[C@H](C(=O)OCC1CCCCC1)C(C)C)C(C)C`: the pIC50 in test [1] was 7.73; in test [2], 5.49; in test [3], 5.34; in test [4] it was 6.52.

In the case of `CC[C@H](C)[C@@H]1C(=O)O[C@H]1C(=O)N[C@H](C(=O)N[C@H](C(=O)OCc1ccccc1)C(C)C)C(C)(C)C`, the pIC50 in test [1] was 7.64; in test [2], 6.16; in test [3] it was 5.64; in test [4], 6.13. Also, in test [5], the inhibition result was “Active”.

In the case of `CC[C@H](C)[C@@H]1C(=O)O[C@H]1C(=O)N[C@@H](Cc1ccccc1)C(=O)N[C@@H](Cc1ccccc1)C(=O)OCc1ccccc1`, the pIC50 in test [1] was 7.94; in test [2], 5.28; in test [3], 5.20; in test [4], 5.93.

In the case of `CC[C@H](C)[C@@H]1C(=O)O[C@H]1C(=O)N[C@@H](COCc1ccccc1)C(=O)N[C@H](C(=O)OCc1ccccc1)C(C)C`, the pIC50 in test [1] is 8.11; in test [2], 5.54; in test [3], 5.46; in test [4] it was 5.77. For the same compound, the inhibition entry in test [5] is “Active”.

As to `CC[C@H](C)[C@@H]1C(=O)O[C@H]1C(=O)N[C@H](C(=O)N[C@H](C(=O)OCc1ccc(OC)cc1)C(C)C)C(C)C`, the pIC50 in test [1] was 7.99; in test [2], 6.55; in test [3] it was 6.07; in test [4] it was 6.94.

Take `CC[C@H](C)[C@@H]1C(=O)O[C@H]1C(=O)NCC(=O)N[C@H](C(=O)OCc1ccccc1)C(C)C`: the pIC50 is 8.57 in test [1], 6.17 in test [2], 5.68 in test [3] and 6.12 in test [4]. For the same compound, the inhibition entry in test [5] was “Active”.

Turning to `CC[C@H](C)[C@@H]1C(=O)O[C@H]1C(=O)N[C@H](C(=O)N[C@H](C(=O)OCc1ccccc1)C(C)(C)C)C(C)C`, the pIC50 in test [1] is 8.01; in test [2], 5.72; in test [3], 5.94; in test [4], 5.76. Besides, the inhibition result in test [5] was “inactive”.

Consider `CC(C)[C@H](NC(=O)[C@@H]1OC(=O)[C@H]1C1CCCC1)C(=O)N[C@H](C(=O)OCc1ccccc1)C(C)C`, for which the pIC50 in test [1] was 7.89; in test [2] it was 4.55; in test [3] it was 4.30; in test [4], 5.63. In addition, in test [5], the inhibition result was “inactive”.

Turning to `CC[C@H](C)[C@@H]1C(=O)O[C@H]1C(=O)N[C@H](C(=O)N[C@@H](CC(C)C)C(=O)OCc1ccccc1)C(C)C`, the pIC50 in test [1] is 8.11; in test [2], 6.66; in test [3], 6.48; in test [4] it was 6.54. In test [5], the inhibition entry was “Active”.

Regarding `CC[C@H](C)[C@@H]1C(=O)O[C@H]1C(=O)N[C@H](C(=O)N[C@@H](Cc1ccccc1)C(=O)OCc1ccccc1)C(C)C`, the negative logarithm of the IC50 (pIC50) in test [1] was 8.24; in test [2], 5.48; in test [3], 5.56; in test [4], 5.96.

In the case of `CC(C)C[C@H](NC(=O)[C@H](CCc1ccccc1)NC(=O)CN1CCOCC1)C(=O)N[C@@H](Cc1ccccc1)C(=O)N[C@@H](CC(C)C)C(=O)[C@@]1(C)CO1` [CARFILZOMIB], the pIC50 is 8.36 in test [2]; 8.39 in test [3]; 8.17 in test [4]; below 6.00 in test [6]; below 6.00 in test [7].

`CC[C@H](C)[C@@H]1C(=O)O[C@H]1C(=O)N[C@@H](Cc1ccccc1)C(=O)N[C@H](C(=O)OCc1ccccc1)C(C)C`: the pIC50 in test [1] was 8.11; in test [2] it was 5.43; in test [3], 5.16; in test [4], 5.58. In test [5], the inhibition result was “Active”.

On to `CC[C@H](C)[C@@H]1C(=O)O[C@H]1C(=O)N[C@H](C(=O)N[C@H](C(=O)OCC(C)C)C(C)C)C(C)C`, for which the pIC50 was 8.06 in test [1], 6.50 in test [2], 6.18 in test [3] and 7.02 in test [4].

As to `C=CCCOC(=O)[C@@H](NC(=O)[C@@H](NC(=O)[C@@H]1OC(=O)[C@H]1[C@@H](C)CC)C(C)C)C(C)C`, the pIC50 is 8.18 in test [1], 6.47 in test [2], 6.28 in test [3] and 6.57 in test [4].

The term pIC50 denotes the IC50 on a negative log10 scale, so that one unit is a factor of ten.
